Measured values from ChEMBL document CHEMBL4325842, “Design, synthesis, and biological evaluation of novel aminopyrimidinylisoindolines as AXL kinase inhibitors” (Bioorg Med Chem Lett, 2018).

How the values were obtained:
[1] = target: Vascular endothelial growth factor receptor 1 (Homo sapiens) (UniProt P17948); test: Inhibition of human FLT1 at 10 uM using poly[Glu:Tyr] (4:1) as substrate by [gamma-33P]-ATP assay relative to control
Summary of the method: (§1)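 Commercial kinase panel screen at a single concentration of 10 μM. % inhibition was calculated as 100 minus % activity.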

[2] = target: Tyrosine-protein kinase Fyn (Homo sapiens) (UniProt P06241); test: Inhibition of human FYN at 10 uM using poly[Glu:Tyr] (4:1) as substrate by [gamma-33P]-ATP assay relative to control; summary of the method: as §1
Tyrosine-protein kinase Fyn (Homo sapiens), sequence (P06241 2-537 limits assumed): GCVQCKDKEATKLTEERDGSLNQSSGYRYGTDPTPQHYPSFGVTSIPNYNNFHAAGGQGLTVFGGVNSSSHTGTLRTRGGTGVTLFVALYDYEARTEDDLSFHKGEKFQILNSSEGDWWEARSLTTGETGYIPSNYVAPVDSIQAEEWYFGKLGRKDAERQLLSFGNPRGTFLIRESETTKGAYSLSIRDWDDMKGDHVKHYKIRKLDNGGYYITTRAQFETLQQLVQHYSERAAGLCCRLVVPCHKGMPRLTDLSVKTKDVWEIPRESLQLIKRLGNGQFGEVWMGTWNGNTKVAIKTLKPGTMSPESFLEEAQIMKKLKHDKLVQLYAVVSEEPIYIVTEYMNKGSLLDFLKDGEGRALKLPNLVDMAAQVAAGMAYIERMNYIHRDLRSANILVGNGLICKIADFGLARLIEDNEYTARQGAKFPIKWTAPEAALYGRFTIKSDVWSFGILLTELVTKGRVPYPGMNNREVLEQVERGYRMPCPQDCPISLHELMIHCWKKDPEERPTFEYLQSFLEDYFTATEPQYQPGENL

[3] = target: Serine/threonine-protein kinase PLK1 (Homo sapiens, UniProt P53350); test: Inhibition of human PLK1 using casein as substrate by [gamma-33P]-ATP assay
[4] = target: Serine/threonine-protein kinase 26 (Homo sapiens) (UniProt Q9P289); test: Inhibition of human MST4 at 10 uM using MBP as substrate by [gamma-33P]-ATP assay relative to control; summary of the method: as §1
Serine/threonine-protein kinase 26 (Homo sapiens), sequence (Q9P289 2-416 limits assumed): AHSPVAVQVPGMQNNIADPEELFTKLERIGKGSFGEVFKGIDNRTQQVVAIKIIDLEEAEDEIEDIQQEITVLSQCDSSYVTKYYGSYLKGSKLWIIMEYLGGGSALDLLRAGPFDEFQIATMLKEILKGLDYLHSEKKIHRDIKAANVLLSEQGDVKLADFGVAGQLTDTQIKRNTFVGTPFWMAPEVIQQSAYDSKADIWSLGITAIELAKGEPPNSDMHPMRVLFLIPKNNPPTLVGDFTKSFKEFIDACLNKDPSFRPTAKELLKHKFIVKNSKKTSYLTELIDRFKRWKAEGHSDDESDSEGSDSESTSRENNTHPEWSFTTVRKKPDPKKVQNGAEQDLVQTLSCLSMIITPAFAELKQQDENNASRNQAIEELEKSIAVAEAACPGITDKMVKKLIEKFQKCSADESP

[5] = target: Epidermal growth factor receptor (Homo sapiens) (UniProt P00533); test: Inhibition of human EGFR at 10 uM using poly[Glu:Tyr] (4:1) as substrate by [gamma-33P]-ATP assay relative to control; summary of the method: as §1
[6] = target: Tyrosine-protein kinase Lyn (Homo sapiens) (UniProt P07948); test: Inhibition of human LYN at 10 uM using poly[Glu:Tyr] (4:1) as substrate by [gamma-33P]-ATP assay relative to control; summary of the method: as §1
[7] = target: T1, Tyrosine-protein kinase SYK (Homo sapiens, UniProt P43405); test: Inhibition of human SYK using poly[Glu:Tyr] (4:1) as substrate by [gamma-33P]-ATP assay
[8] = target: Tyrosine-protein kinase receptor TYRO3 (Homo sapiens, UniProt Q06418); test: Inhibition of human TYRO3 using poly[Glu:Tyr] (4:1) as substrate by [gamma-33P]-ATP assay
Tyrosine-protein kinase receptor TYRO3, sequence (Q06418 whole entry): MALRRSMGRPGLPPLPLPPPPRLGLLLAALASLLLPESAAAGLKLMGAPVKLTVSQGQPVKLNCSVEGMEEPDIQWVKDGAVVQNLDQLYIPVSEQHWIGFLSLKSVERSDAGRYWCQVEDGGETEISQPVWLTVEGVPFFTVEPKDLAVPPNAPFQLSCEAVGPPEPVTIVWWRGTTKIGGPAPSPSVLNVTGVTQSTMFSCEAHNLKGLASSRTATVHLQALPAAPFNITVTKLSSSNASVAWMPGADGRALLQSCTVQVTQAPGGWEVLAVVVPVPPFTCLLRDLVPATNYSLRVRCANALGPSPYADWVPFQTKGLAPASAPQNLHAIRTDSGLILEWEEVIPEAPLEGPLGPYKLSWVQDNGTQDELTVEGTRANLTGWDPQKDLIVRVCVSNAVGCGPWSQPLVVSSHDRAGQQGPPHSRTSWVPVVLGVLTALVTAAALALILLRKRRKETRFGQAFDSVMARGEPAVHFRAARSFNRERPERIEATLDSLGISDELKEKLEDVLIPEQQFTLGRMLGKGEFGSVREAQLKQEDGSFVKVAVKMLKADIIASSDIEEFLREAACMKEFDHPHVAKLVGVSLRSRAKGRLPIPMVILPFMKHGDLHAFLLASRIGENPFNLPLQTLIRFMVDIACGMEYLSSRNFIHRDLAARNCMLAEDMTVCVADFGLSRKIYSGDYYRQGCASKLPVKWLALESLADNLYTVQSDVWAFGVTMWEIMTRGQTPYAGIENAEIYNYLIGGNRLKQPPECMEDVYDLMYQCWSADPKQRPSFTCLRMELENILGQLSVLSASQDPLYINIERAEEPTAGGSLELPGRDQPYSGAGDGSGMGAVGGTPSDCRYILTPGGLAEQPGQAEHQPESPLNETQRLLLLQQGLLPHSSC

[9] = target: DNA-dependent protein kinase catalytic subunit (Homo sapiens) (UniProt P78527); test: Inhibition of human DNA-PK at 10 uM using EPPLSQEAFADLWKK as substrate by [gamma-33P]-ATP assay relative to control; summary of the method: as §1
[10] = target: Death-associated protein kinase 1 (Homo sapiens) (UniProt P53355); test: Inhibition of human DAPK1 at 10 uM using KKLNRTLSFAEPG as substrate by [gamma-33P]-ATP assay relative to control; summary of the method: as §1
[11] = target: T2, Focal adhesion kinase 1 (Homo sapiens, UniProt Q05397); test: Inhibition of human FAK using poly[Glu:Tyr] (4:1) as substrate by [gamma-33P]-ATP assay
[12] = system: A549; test: Antiproliferative activity against human A549 cells after 2 days by spectrophotometric analysis; format: functional; details: A549, 48 h
[13] = target: T2, Focal adhesion kinase 1; test: Inhibition of human FAK at 10 uM using poly[Glu:Tyr] (4:1) as substrate by [gamma-33P]-ATP assay relative to control; summary of the method: as §1
[14] = system: MDA-MB-231; test: Antiproliferative activity against human MDA-MB-231 cells after 2 days by spectrophotometric analysis; format: functional; details: MDA-MB-231, 48 h
[15] = target: Casein kinase I isoform epsilon (Homo sapiens) (UniProt P49674); test: Inhibition of human CK1 epsilon at 10 uM using KRRRAL[pS]VASLPGL as substrate by [gamma-33P]-ATP assay relative to control; summary of the method: as §1
Casein kinase I isoform epsilon (Homo sapiens), sequence (P49674 whole entry, looked up, canonical isoform): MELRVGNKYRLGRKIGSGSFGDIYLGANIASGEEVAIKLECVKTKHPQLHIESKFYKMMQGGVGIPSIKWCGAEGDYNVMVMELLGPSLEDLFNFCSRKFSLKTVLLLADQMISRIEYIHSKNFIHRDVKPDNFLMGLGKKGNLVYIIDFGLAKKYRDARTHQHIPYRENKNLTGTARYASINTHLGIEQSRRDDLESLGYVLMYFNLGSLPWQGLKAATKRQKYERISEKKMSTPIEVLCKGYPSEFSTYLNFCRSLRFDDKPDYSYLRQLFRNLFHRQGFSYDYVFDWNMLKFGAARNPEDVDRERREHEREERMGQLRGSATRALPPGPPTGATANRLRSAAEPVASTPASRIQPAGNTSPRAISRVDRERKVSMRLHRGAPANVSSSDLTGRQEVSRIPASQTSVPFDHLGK

[16] = target: Tyrosine-protein kinase Yes (Homo sapiens) (UniProt P07947); test: Inhibition of human YES at 10 uM using poly[Glu:Tyr] (4:1) as substrate by [gamma-33P]-ATP assay relative to control
Summary of the method: (§2)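 Kinase-panel profiling (50 oncogenic kinases) run by an outside contract service. The test compound was tested at a single concentration of 10 μM. Percent inhibition was calculated as 100 minus % remaining activity.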

[17] = system: HepG2; test: Antiproliferative activity against human HepG2 cells after 2 days by spectrophotometric analysis; format: functional; details: HepG2, 48 h
[18] = target: Aurora kinase A (Homo sapiens, UniProt O14965); test: Inhibition of human AuroraA using [H-LRRASLG] as substrate by [gamma-33P]-ATP assay
Aurora kinase A, sequence (O14965 whole entry): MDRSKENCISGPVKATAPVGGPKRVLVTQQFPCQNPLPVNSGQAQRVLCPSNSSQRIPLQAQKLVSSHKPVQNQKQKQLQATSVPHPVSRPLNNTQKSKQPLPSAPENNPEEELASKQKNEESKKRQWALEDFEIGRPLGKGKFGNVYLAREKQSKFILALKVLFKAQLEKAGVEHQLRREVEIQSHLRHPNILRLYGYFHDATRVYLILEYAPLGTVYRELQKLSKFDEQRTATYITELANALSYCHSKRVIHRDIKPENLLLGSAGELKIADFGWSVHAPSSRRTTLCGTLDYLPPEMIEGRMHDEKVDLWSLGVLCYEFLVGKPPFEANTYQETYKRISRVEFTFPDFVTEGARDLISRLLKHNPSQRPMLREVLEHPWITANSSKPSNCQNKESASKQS

[19] = system: NOMO-1; test: Antiproliferative activity against human NOMO1 cells after 2 days by spectrophotometric analysis; format: functional; details: NOMO-1, 48 h
[20] = target: Protein kinase C alpha type (Homo sapiens) (UniProt P17252); test: Inhibition of human PKCalpha at 10 uM using ERMRPRKRQGSVRRRV as substrate by [gamma-33P]-ATP assay relative to control; summary of the method: as §2
[21] = target: Angiopoietin-1 receptor (Homo sapiens) (UniProt Q02763); test: Inhibition of human TIE2 at 10 uM using poly[Glu:Tyr] (4:1) as substrate by [gamma-33P]-ATP assay relative to control; summary of the method: as §2
[22] = target: Tyrosine-protein kinase Mer (Homo sapiens) (UniProt Q12866); test: Inhibition of human MER at 10 uM using poly[Glu:Tyr] (4:1) as substrate by [gamma-33P]-ATP assay relative to control; summary of the method: as §1
[23] = system: HT-1080; test: Antiproliferative activity against human HT1080 cells after 2 days by spectrophotometric analysis; format: functional; details: HT-1080, 48 h
[24] = target: Fibroblast growth factor receptor 1 (Homo sapiens) (UniProt P11362); test: Inhibition of human FGFR1 at 10 uM using KKKSPGEYVNIEFG as substrate by [gamma-33P]-ATP assay relative to control; summary of the method: as §1
Fibroblast growth factor receptor 1 (Homo sapiens), sequence (P11362 22-822 limits assumed): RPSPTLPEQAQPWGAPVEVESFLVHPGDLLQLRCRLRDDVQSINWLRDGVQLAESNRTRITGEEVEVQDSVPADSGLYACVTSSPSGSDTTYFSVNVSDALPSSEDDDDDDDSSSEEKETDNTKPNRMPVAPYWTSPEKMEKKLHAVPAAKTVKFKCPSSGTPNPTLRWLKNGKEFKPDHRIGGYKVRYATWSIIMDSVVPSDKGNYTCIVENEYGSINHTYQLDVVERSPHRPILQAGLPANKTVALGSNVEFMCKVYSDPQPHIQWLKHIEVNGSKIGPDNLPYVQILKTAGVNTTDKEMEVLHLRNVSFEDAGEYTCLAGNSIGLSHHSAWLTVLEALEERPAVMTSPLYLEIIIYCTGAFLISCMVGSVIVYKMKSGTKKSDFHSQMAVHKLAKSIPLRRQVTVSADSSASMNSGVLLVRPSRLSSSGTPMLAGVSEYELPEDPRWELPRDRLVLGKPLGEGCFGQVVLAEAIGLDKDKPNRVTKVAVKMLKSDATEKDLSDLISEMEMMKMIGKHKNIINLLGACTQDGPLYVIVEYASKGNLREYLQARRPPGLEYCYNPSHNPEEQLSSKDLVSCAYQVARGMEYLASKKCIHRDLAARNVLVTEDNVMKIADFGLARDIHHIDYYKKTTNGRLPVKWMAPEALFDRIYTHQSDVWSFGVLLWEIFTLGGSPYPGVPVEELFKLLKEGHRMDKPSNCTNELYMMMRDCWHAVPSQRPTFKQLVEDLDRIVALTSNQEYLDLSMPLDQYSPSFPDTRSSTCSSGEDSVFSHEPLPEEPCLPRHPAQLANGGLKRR

[25] = target: Cyclin-dependent kinase 1/cyclin B1 (Homo sapiens) (UniProt P06493+P14635); test: Inhibition of human CDK1/cyclinB at 10 uM using Histone H1 as substrate by [gamma-33P]-ATP assay relative to control; format: protein-complex assay; summary of the method: as §1
[26] = target: T1, Tyrosine-protein kinase SYK; test: Inhibition of human SYK at 10 uM using poly[Glu:Tyr] (4:1) as substrate by [gamma-33P]-ATP assay relative to control; summary of the method: as §2
[27] = target: Tyrosine-protein kinase receptor TYRO3 (Homo sapiens) (UniProt Q06418); test: Inhibition of human TYRO3 at 10 uM using poly[Glu:Tyr] (4:1) as substrate by [gamma-33P]-ATP assay relative to control; summary of the method: as §2
Tyrosine-protein kinase receptor TYRO3 (Homo sapiens), sequence (Q06418 whole entry): as the sequence (Q06418 whole entry) above

[28] = target: Serine/threonine-protein kinase PAK 4 (Homo sapiens) (UniProt O96013); test: Inhibition of human PAK4 at 10 uM using RRRLSFAEPG as substrate by [gamma-33P]-ATP assay relative to control; summary of the method: as §2
[29] = system: MV4-11; test: Antiproliferative activity against human MV4-11 cells after 2 days by spectrophotometric analysis; format: functional; details: MV4-11, 48 h
[30] = target: Proto-oncogene tyrosine-protein kinase ROS (Homo sapiens) (UniProt P08922); test: Inhibition of human ROS at 10 uM using KKKSPGEYVNIEFG as substrate by [gamma-33P]-ATP assay relative to control; summary of the method: as §2
[31] = target: Muscle, skeletal receptor tyrosine-protein kinase (Homo sapiens) (UniProt O15146); test: Inhibition of human MUSK at 10 uM using MBP as substrate by [gamma-33P]-ATP assay relative to control; summary of the method: as §1
Muscle, skeletal receptor tyrosine-protein kinase (Homo sapiens), sequence (O15146 whole entry): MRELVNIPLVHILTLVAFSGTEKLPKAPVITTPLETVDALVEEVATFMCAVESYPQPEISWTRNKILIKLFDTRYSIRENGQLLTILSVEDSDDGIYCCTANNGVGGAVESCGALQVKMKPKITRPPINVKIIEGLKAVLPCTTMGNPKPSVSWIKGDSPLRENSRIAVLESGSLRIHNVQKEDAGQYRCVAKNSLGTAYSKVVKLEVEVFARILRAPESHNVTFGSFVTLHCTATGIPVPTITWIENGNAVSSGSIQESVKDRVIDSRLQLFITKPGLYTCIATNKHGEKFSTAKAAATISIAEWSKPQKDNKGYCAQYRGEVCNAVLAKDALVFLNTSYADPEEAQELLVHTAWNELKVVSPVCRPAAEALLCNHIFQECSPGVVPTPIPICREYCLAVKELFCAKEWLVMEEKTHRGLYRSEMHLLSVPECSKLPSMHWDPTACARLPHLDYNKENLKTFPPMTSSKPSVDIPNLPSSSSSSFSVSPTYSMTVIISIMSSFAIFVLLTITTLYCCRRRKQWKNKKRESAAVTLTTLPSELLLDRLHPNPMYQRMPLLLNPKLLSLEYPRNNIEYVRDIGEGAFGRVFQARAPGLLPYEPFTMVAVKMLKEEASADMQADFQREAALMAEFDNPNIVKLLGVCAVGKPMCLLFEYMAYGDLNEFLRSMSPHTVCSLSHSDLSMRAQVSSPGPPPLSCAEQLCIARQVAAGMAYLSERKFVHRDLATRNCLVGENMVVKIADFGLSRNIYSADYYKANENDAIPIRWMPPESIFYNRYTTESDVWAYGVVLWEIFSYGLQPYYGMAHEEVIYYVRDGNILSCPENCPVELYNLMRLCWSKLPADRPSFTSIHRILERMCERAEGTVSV

SMILES: CC(=O)N1CCN(c2ccc(Nc3ncc(C(F)(F)F)c(N4Cc5cccc(N(C)S(C)(=O)=O)c5C4)n3)cc2)CC1
- inhibition [1]: 49%
- inhibition [2]: 62.2%
- IC50 [3]: 8.8 nM
- inhibition [4]: 25.3%
- inhibition [5]: 2%
- inhibition [6]: 69.1%
- IC50 [7]: 5.1 nM
- IC50 [8]: 50 nM
- inhibition [9]: -4%
- inhibition [10]: 42.2%
- IC50 [11]: 11 nM
- GI50 [12]: 1300 nM
- inhibition [13]: 96.4%
- GI50 [14]: 500 nM
- inhibition [15]: -2.5%
- inhibition [16]: 90.5%
- GI50 [17]: 1400 nM
- IC50 [18]: 3 nM
- GI50 [19]: 3800 nM
- inhibition [20]: 19.3%
- inhibition [21]: 65.4%
- inhibition [22]: 90.6%
- GI50 [23]: 1800 nM
- inhibition [24]: 26%
- inhibition [25]: 20.5%
- inhibition [26]: 95.3%
- inhibition [27]: 87.7%
- inhibition [28]: 16.2%
- GI50 [29]: 100 nM
- inhibition [30]: 92.2%
- inhibition [31]: 66.6%
